{"data": "Experimental data of several laboratories", "target": "Serine/threonine-protein kinase MRCK alpha (CDC42BPA, Homo sapiens, UniProt Q5VT25)", "note": "Protocols differ between the studies behind these lines."}
{"Structure (SMILES)": "COc1ccnn2ncc(-c3ccnc(N(C)C)n3)c12", "observed": "binding", "concentration": "1 µM", "remaining binding": "100%"}
{"Structure (SMILES)": "NS(=O)(=O)c1cc(NC(=O)Cc2ccccc2)ccc1Oc1cccc(Cl)c1", "observed": "cell-free assay", "technique": "competition with immobilised ligand", "concentration": "1 µM", "remaining binding": "91%"}
{"Structure (SMILES)": "C[C@H]1CCN(c2nccc(-c3cnn4ncccc34)n2)C1", "observed": "binding", "concentration": "1 µM", "remaining binding": "98%"}
{"Structure (SMILES)": "COc1cc(-c2cn(C3CCc4c(F)cccc4N(CC(F)(F)F)C3=O)nn2)ccc1-n1cnc(C)c1 (stereo not shown)", "observed": "cell-free assay", "technique": "competition with immobilised ligand", "concentration": "1 µM", "remaining binding": "100%"}
{"Structure (SMILES)": "c1cnn2ncc(-c3ccnc(N4CCC45COC5)n3)c2c1", "observed": "binding", "concentration": "1 µM", "remaining binding": "100%"}
{"Structure (SMILES)": "O=C(NCC1CCOCC1)c1n[nH]cc1NC(=O)c1c(F)cccc1F", "observed": "binding", "technique": "competition with immobilised ligand", "concentration": "1 µM", "remaining binding": "100%"}
{"Structure (SMILES)": "C[C@@]1(Cc2ccc(C#N)cc2)C(=O)N(c2cc(Cl)cc(Cl)c2)c2ncc(C(=O)NC3(c4nc(C5CCC5)no4)CC3)n21", "observed": "cell-free assay", "technique": "competition with immobilised ligand", "concentration": "1 µM", "remaining binding": "100%"}
{"Structure (SMILES)": "F[C@@H]1CCN(c2nccc(-c3cnn4ncccc34)n2)C1", "observed": "binding", "concentration": "1 µM", "remaining binding": "100%"}
{"Structure (SMILES)": "CCC(=N\\O)/C(C)=C/c1ccc(F)cc1", "observed": "cell-free assay", "technique": "competition with immobilised ligand", "concentration": "1 µM", "remaining binding": "100%"}
{"Structure (SMILES)": "FC(F)(F)Oc1cccc(-c2cnc3ccc(-c4ccncc4)nn23)c1", "observed": "cell-free assay", "technique": "competition with immobilised ligand", "concentration": "5 µM", "remaining binding": "69%"}
{"Structure (SMILES)": "C[C@@H](c1ccc(-n2cnc3c(N)ncnc32)cc1)N1CCc2nn(C)c(Cc3ccccc3)c2C1=O", "observed": "binding", "technique": "competition with immobilised ligand", "concentration": "0.1 µM", "remaining binding": "91%"}
{"Structure (SMILES)": "CC1CCCN1c1nccc(-c2cnn3ncccc23)n1 (stereo not shown)", "observed": "binding", "concentration": "1 µM", "remaining binding": "100%"}
{"Structure (SMILES)": "Cc1cnc(Nc2ccc(C(=O)N3CCC(N4CCCC4)CC3)cc2)nc1-c1cc2ccccc2s1", "observed": "binding", "technique": "competition with immobilised ligand", "concentration": "1 µM", "remaining binding": "10%"}
{"Structure (SMILES)": "C=CC(=O)N1CCC(C(=O)NCC(=O)N2CCN(c3nc(-c4cnc(N)nc4C(F)F)nc(N4CCOCC4)n3)CC2)CC1", "observed": "binding", "technique": "competition with immobilised ligand", "concentration": "1 µM", "remaining binding": "100%"}
{"Structure (SMILES)": "CCN1CCN(Cc2ccc(C(=O)Nc3ccc(C)c(Oc4ccc5c(c4)CC(=O)N5)c3)cc2C(F)(F)F)CC1", "observed": "binding", "technique": "competition with immobilised ligand", "concentration": "1 µM", "remaining binding": "100%"}
{"Structure (SMILES)": "O=C(c1ccc(Nc2nccc(-c3cc4ccccc4s3)n2)cc1)N1CCC(N2CCCC2)CC1", "observed": "binding", "technique": "competition with immobilised ligand", "concentration": "1 µM", "remaining binding": "65%"}
{"Structure (SMILES)": "CS(=O)(=O)N1CCCC(NC(=O)[C@H](CCC2CCCCC2)NC(=O)c2ccc(CNc3ncnc4c3nnn4-c3ccccc3)cc2)C1 (stereo partly shown)", "observed": "cell-free assay", "technique": "competition with immobilised ligand", "concentration": "0.1 µM", "remaining binding": "100%"}
{"Structure (SMILES)": "CNC(=O)[C@@H]1CC[C@@H](n2c(-c3ccc4cnccc4c3)nc3ccc(C(=O)NCc4cccc(C(N)=O)c4)cc32)C1", "observed": "binding", "technique": "competition with immobilised ligand", "concentration": "1 µM", "remaining binding": "100%"}
{"Structure (SMILES)": "Cc1noc([C@H]2C[C@@H](c3ccc(C(F)(F)F)cc3)CN(C(=O)N3CCS(=O)(=O)C3)C2)n1", "observed": "cell-free assay", "technique": "competition with immobilised ligand", "concentration": "1 µM", "remaining binding": "100%"}
{"Structure (SMILES)": "N[C@@H]1CCN(c2nccc(-c3cnn4ncccc34)n2)C1", "observed": "binding", "concentration": "1 µM", "remaining binding": "100%"}
{"Structure (SMILES)": "O=C(NCCCN1CCOCC1)c1ccc(Nc2nccc(-c3cc4ccccc4s3)n2)cc1", "observed": "binding", "technique": "competition with immobilised ligand", "concentration": "1 µM", "remaining binding": "72%"}
{"Structure (SMILES)": "Nc1ncc2c(n1)-c1c([nH]c3ccc(C#CC4CC4)cc13)CCCC2", "observed": "binding", "technique": "competition with immobilised ligand", "concentration": "1 µM", "remaining binding": "88%"}
